# Neddyl block: inhibitors of cullin neddylation, primary screen, biochemical, TR-FRET, uHTS, NAE and Ubc12; AID 651699, 2012; NEDD8-conjugating enzyme Ubc12 (Homo sapiens) + NEDD8-activating enzyme E1 regulatory …; 0.58% of 360,000 active; inhibition, % at 25 µM; in the data active means inhibition above about 36%
# TbMetRS inhib: T. brucei MetRS inhibitors, primary screen, biochemical, luminescence. methionyl-tRNA synthetase (Trypanosoma brucei brucei). purified T. brucei MetRS, ATP depletion, Kinase-Glo luminescence. inhibition, % at 11.9 µM. 0.4% of 360,000 active. AID 624268, 2012;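 active means inhibition above a per-plate cutoff of the control wells' mean inhibition plus 3 SD, cut at about 5.5% in these data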;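 further: 0% = DMSO wells median and 100% = median of wells with control inhibitor compound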
#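 technique = Kinase-Glo luminescence, ATP depletion format | system = purified MetRS (methionyl-tRNA synthetase) enzyme from Trypanosoma brucei | timing = 15 min preincubation, 2 h reaction, all 25 °C | evaluation = percent inhibition versus plate control medians | dosing = single dose, 11.9 µM final nominal, 0.9% final DMSO | also added = substrates ATP, L-methionine and bulk Escherichia coli tRNA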
# HNF4A DNA FP: change in binding of human HNF4A to DNA, primary screen, biochemical, fluorescence polarization, FITC-DNA; AID 1224865, 2016; Hepatocyte nuclear factor 4-alpha (Homo sapiens), P41235; activity change, % at 10 µM; 1 h; 0.3% of 360,000 active; in the data active means activity change above about 30%, passing the limit was not always enough
# Target sequence (P41235 whole entry, looked up): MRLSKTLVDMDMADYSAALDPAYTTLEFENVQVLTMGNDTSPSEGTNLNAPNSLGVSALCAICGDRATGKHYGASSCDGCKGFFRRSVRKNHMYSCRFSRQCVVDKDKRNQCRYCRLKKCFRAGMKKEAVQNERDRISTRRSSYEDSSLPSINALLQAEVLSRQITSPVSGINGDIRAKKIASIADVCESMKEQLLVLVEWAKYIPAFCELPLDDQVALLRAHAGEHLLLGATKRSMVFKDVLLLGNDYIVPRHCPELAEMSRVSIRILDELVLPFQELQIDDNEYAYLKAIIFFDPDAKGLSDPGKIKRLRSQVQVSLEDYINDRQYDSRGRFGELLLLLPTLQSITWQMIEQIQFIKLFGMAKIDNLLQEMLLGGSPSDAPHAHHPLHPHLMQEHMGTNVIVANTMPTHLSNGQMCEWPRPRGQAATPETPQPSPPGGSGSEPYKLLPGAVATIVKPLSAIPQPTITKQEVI
# CSN deneddyl inh: inhibitors of CSN-mediated cullin deneddylation, primary screen, biochemical, fluorescence polarization, uHTS; COP9 signalosome complex subunit 5 (Homo sapiens), Q92905; Purified CSN, SCF-Nedd8-OG deneddylation; inhibition, % at 12.5 µM; 0.38% of 360,000 active; AID 651999, 2013;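 active means pattern-corrected inhibition above about 35%, with an unprinted fluorescence ratio check between 0.5 and 1.5, limit read from the data, passing the limit was not always enough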;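 further: 0% = enzyme with substrate and 100% = substrate without enzyme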
#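 Material: human Csn5 produced in HEK293T cells; Input: enzyme 0.24 nM; Reagent: SCFSkp2-Nedd8OG substrate at 10 nM final; Dosing: 12.5 µM compound; Incubation: 90 min reaction at room temperature; Detection: fluorescence polarization of the substrate; Evaluation: % inhibition of substrate cleavage by Csn5; Control set: substrate-only high control, full reaction low control.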
# Rpn11 inh: Rpn11 (PSMD14) deubiquitinase inhibitors, primary screen, biochemical, fluorescence polarization, uHTS | 26S proteasome non-ATPase regulatory subunit 14 (Homo sapiens), O00487 | human 26S proteasome, Ub4-pepOG fluorescence polarization; 20S core pre-blocked with epoxomicin | inhibition, % at 20 µM | 0.59% of 360,000 active;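 active means inhibition at 20 µM, scaled to each plate's controls, above about 33%, limit read from the data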
# PREPL inh: PREPL enzyme inhibitors, primary screen, biochemical, fluorescence polarization; 0.68% of 320,000 active; inhibition, % at 5.96 µM; AID 2751, 2010; Prolyl endopeptidase-like (Homo sapiens), Q4J6C6; recombinant PREPL, fluorescence polarization activity-based probe;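 further: 0% = enzyme with DMSO and 100% = wells lacking enzyme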
# PREPL inh cf: human PREPL enzyme inhibitors, confirmation, biochemical, fluorescence polarization | shares compounds with PREPL inh | recombinant PREPL, fluorescence polarization activity probe | inhibition, % at 5.96 µM | 67% of 2,000 active;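 further: 0% = protein with DMSO and 100% = wells lacking protein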
# Starred values were filed as active, the others as inactive; / = not tested or not shown. The list is not random: actives were taken first. Their share in the collection is about 2.4%. Unless noted, no stated cut-off is given here; in the data, active means inhibition above about 43%; inactive means the rest.
SMILES,Neddyl block,TbMetRS inhib,HNF4A DNA FP,CSN deneddyl inh,Rpn11 inh,PREPL inh,PREPL inh cf
CC(=O)Nc1ccc(Nc2nc(-c3sc(C)nc3C)cs2)cc1,-11.8,-0.8,-0.8,-2.8,-9.7,14.9,/
CCOc1ccccc1NC(=O)c1ccccc1-c1ccccc1,-5.8,-0.3,-1.2,-2.8,-1.6,3.3,/
Nc1nn(-c2ccccc2)c(N)c1N=Nc1ccccc1,-37.0,-0.3,2.2,4.3,-2.6,50.6*,54.9*
CCCCNc1c(-c2ccc(SC(C)CC)cc2)nc2cnccn12 (centres undefined),-9.0,-0.4,-7.7,-2.9,-31.5,59.5*,55.3*
Cc1occc1-c1nnc(SCC(N)=O)n1Cc1ccccc1,-13.8,-0.8,1.3,-11.0,1.8,12.1,/
COc1cccc(N=Nc2c(N)[nH]n3c(=O)c4c(nc23)CCCC4)c1,-46.5,0.2,4.2,-1.1,4.5,59.1*,56.8*
Cc1nc(SCc2nc3ccc(Cl)cc3[nH]2)c2oc3ccccc3c2n1,-14.6,1.0,6.0,1.8,31.7,-15.6,/
CC(C)c1ccc(CNc2ccc(N3CCOCC3)cc2)cc1,10.4,-0.1,-3.6,3.6,5.7,51.8*,55.3*
COc1cc(NC(=O)c2ccccc2)ccc1NC(=O)c1cc2ccccc2o1,/,-0.3,0.4,2.8,-2.1,4.3,/
CCN1C(N(C)CCc2c[nH]c3ccccc23)=N[C@@H](c2cccc(C(F)(F)F)c2)C(C(=O)OC)=C1C,-14.7,0.3,2.8,7.5,8.5,55.8*,41.5
COc1cc(C#Cc2c(-c3cncn3C)n(C)c3ccc(-c4ccc(CN5CCOCC5)cc4)cc23)cc(OC)c1,/,0.4,9.2,2.5,6.7,45.3*,29.3
NC1=NC(=O)/C(=C/c2cn(CCC(=O)O)nc2-c2ccc(F)cc2)S1,-14.8,-0.6,5.0,-3.6,14.4,-3.1,/
CCOC(=O)C1CCCN(C(=O)c2cccc(OC(F)(F)F)c2)CC1 (centres undefined),0.9,0.2,0.5,-2.6,-1.5,/,/
COc1ccc(CCNc2nc(-c3sc(N)nc3C)cs2)cc1OC,-11.2,0.3,6.8,1.4,28.5,43.1*,22.5
CC1CC(=O)c2c(cc3c(-c4c(O)cc(O)c5c(O)c6c(cc45)OC(C)CC6=O)c(O)cc(O)c3c2O)O1 (centres undefined),5.9,1.6,-39.1,59.1,2.9,77.2*,34.7
COc1ccc(Cl)c(N2CCN(CCCNC(=O)Nc3ccc(C)cc3)CC2)c1,8.1,-0.9,1.8,5.8,4.1,47.1*,40.4
COc1ccc(C(=O)CC(=O)c2ccc(F)cc2)cc1,7.5,1.7,1.9,1.5,-3.9,4.4,/
CC1=C(C(=O)N2CCOCC2)CC(CC(=O)NC2CCCC2)C(=O)N1CCCN1CCCC1=O (centres undefined),0.3,-0.6,3.2,1.0,-0.3,/,/
O=C(C[C@@H]1C/C=C\C[C@@H](Cc2ccc(F)cc2)C(=O)OC[C@@H](Cc2c[nH]c3ccccc23)NC1=O)NCCO,-22.1,0.1,-2.0,-1.0,9.0,53.5*,47.2*
CCC[C@@H](CN1CCC[C@H]1CN1C(N)=NC[C@H]1CC(C)C)N1C[C@@H]([C@H](C)CC)N(CCc2ccc(Cl)c(Cl)c2)C1=N,-10.3,-2.2,4.7,0.9,-8.2,52.3*,40.5
COc1ccc(CCNC(=O)c2nn(C)c3c2CS(=O)(=O)c2ccccc2-3)cc1OC,-323.1,-0.1,-1.8,-4.2,-3.9,3.5,/
O=C(COc1cccc(Br)c1)Nc1ccc(N2CCOCC2)cc1N1CCOCC1,1.4,-0.1,3.4,4.3,2.4,45.8*,36.7
O=C(CN1CC[n+]2c(-c3cccs3)csc21)c1ccc(-c2ccccc2)cc1,-35.3,-0.7,2.0,4.3,1.6,46.0*,41.7
CC(C)(C)c1cc(NCCCn2ccnc2)n2ncc(-c3ccc(Cl)cc3)c2n1,/,-0.8,1.6,-4.8,10.7,38.1,/
OC1CCN(c2c3c(nc4cc(-c5cccc(F)c5)nn24)CCCC3)CC1,/,-0.2,1.6,-1.3,-4.7,44.1*,30.5
SMILES,Neddyl block,TbMetRS inhib,HNF4A DNA FP,CSN deneddyl inh,Rpn11 inh,PREPL inh,PREPL inh cf
CC12CNCC(C)(CN(C(c3ccccc3)c3ccccc3)C1)C2,-4.5,-1.5,3.3,0.1,-6.6,45.8*,12.8
CCN1c2ccccc2N(C)C1(C)c1ccccc1 (centres undefined),6.3,0.1,7.1,-12.7,-14.2,78.8*,27.1
N=C1S/C(=C\c2ccc(-c3ccccc3C(=O)O)o2)C(=O)N1c1ccc2c(c1)OCO2,-13.4,-0.1,-10.3,16.1,-1.8,/,/
COc1ccc(C2c3ccc4ccccc4c3Oc3ncn(CCCN(C)C)c(=N)c32)cc1 (centres undefined),-14.4,-0.7,9.3,0.7,-41.0,44.7*,42.1
CCCNC(=O)C1(C)CCCN(C(=O)COc2ccc(Cl)cc2Cl)C1 (centres undefined),4.1,0.3,-2.3,-2.5,7.5,/,/
N#CCCN(C(=O)COC(=O)CCc1c[nH]c2ccccc12)c1ccccc1,9.1,-0.6,5.1,-0.5,-4.2,23.4,/
CCCCCCCCCCn1c2c(c(=N)c3c1CCC3)CCC2,-2.8,0.0,-2.0,3.5,-1.2,44.4*,43.6*
CCOC(=O)C1CCCN(C(=O)C2c3ccccc3Oc3ccccc32)C1 (centres undefined),26.8,-0.4,-109.0,-78.4,-195.9,65.3*,-1.9
O=C(Nc1ccccc1N1CCCC1)c1cccc(-c2cc3ccccc3oc2=O)c1,-13.1,0.4,3.7,1.7,12.4,44.5*,31.8
CC1(C(=O)Nc2ccc3c(c2)OCCO3)CCN1C(=O)C1(c2ccc(Cl)cc2)CC1 (centres undefined),2.7,-0.9,-1.9,0.4,-6.0,/,/
O=C(NC1CCCCC1)C(c1ccc(-c2ccccc2)cc1)n1c(=O)c(-c2ccco2)nc2ccccc21 (centres undefined),16.3,0.5,26.8,20.3,/,/,/
COc1cccc(C(=Cc2ccc([N+](=O)[O-])cc2)C(=O)O)c1,-28.6,0.4,0.0,2.4,-6.8,/,/
CCOC(=O)CSc1nc2sc3c(c2c(=O)[nH]1)CCCC3,1.4,-0.2,0.3,-1.2,-1.1,9.1,/
COc1ccc(OC)c(-c2c3cc(O)c(=O)cc-3oc3cc(O)c(O)cc23)c1,-13.7,2.5,-17.5,45.7*,-145.9,78.5*,76.7*
Nc1nn(-c2ccccc2)c(N)c1N=Nc1ccccc1F,-37.4,-0.8,-0.3,-2.1,-0.6,53.5*,55.6*
c1ccc(C[C@H]2CN=C(Nc3ccccc3)N2CC2CCCC2)cc1,-2.3,-0.9,-1.1,-2.9,/,/,/
N#C/C(=C(/O)CSc1nnc(Cc2cccs2)n1C1CCCCC1)c1nc2ccccc2[nH]1,19.1,0.6,10.9,3.9,11.1,43.4*,34.7
CN(C)CCCNc1cc(C(C)(C)C)nc2c(-c3ccccc3)cnn12,/,-0.9,1.7,0.7,-2.2,67.3*,60.8*
